Results taken from ChEMBL document CHEMBL1154114, “7-((4-Substituted)piperazin-1-yl) derivatives of ciprofloxacin: synthesis and in vitro biological evaluation as potential antitumor agents” (Bioorg Med Chem, 2009).
pIC50: −log10 of the molar value.

What was measured:
HeLa [1] = experiment: Inhibition of human HeLa cell proliferation; assay type: functional, cell-based
[2] = Inhibition of mouse NIH/3T3 cell proliferation by MTT assay; assay type: cell-based; conditions: NIH3T3
[3] = Inhibition of human RPMI8226/S cell proliferation; assay type: functional, cell-based
MCF7 [4] = experiment: Inhibition of human MCF7 cell proliferation; assay type: functional, cell-based
G-quadruplex DNA = experiment: Interaction with G-quadruplex DNA assessed by polymerase stop assay
A-431 = experiment: Inhibition of human A431 cell proliferation by MTT assay; assay type: functional, cell-based
KB = experiment: Inhibition of human KB cell proliferation by MTT assay; assay type: functional, cell-based
EJ = experiment: Inhibition of human EJ cell proliferation by MTT assay; assay type: functional, cell-based
SK-MEL = experiment: Inhibition of human SK-MEL cell proliferation by MTT assay; assay type: functional, cell-based
MCF7 [5] = experiment: Inhibition of human MCF7 cell proliferation by MTT assay; assay type: functional, cell-based
SW480 = experiment: Inhibition of human SW480 cell proliferation by MTT assay; assay type: functional, cell-based
NCI-H460 = experiment: Inhibition of human NCI-H460 cell proliferation by sulphorodhamine B assay; assay type: functional, cell-based
CHO [6] = experiment: Inhibition of verapamil-resistant CHO cell proliferation by colony-forming assay; assay type: cell-based; conditions: Cricetulus griseus
CHO [7] = experiment: Inhibition of CHO cell proliferation by colony-forming assay; assay type: cell-based; conditions: Cricetulus griseus
Drosophila melanogaster = experiment: Inhibition of Drosophila melanogaster DNA topoisomerase 2-mediated pBR322 DNA relaxation by agarose gel electrophoresis
[8] = Inhibition of human MDA231 cell proliferation; assay type: functional, cell-based; conditions: MDA-MB-231
NCI-H226 = experiment: Inhibition of human NCI-H226 cell proliferation; assay type: functional, cell-based
[9] = target: DNA topoisomerase 2-alpha (Homo sapiens) (UniProt P11388); experiment: Inhibition of human topoisomerase 2 assessed as conversion of catenated to decatenated form of kDNA
[10] = target: DNA topoisomerase 2-alpha (Homo sapiens) (UniProt P11388); experiment: Inhibition of human topoisomerase 2-mediated DNA unwinding activity
HT-29 [11] = experiment: Inhibition of human HT-29 cell proliferation; assay type: functional, cell-based
PC-3 [12] = experiment: Antitumor activity against human PC3 cells after 5 days by MTT assay; assay type: functional, cell-based; conditions: PC-3, 120 h
Outline: (§1)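 Five human cancer lines (prostate PC-3, glioblastoma U373-MG, colorectal LoVo, NSCLC A549, breast MCF-7) plated at 10⁴ to 3×10⁴ cells/mL depending on cell type, allowed 24 h to attach, then cultured 120 h with or without drug at nine concentrations. MTT reduction to formazan read at 570 nm (reference 630 nm).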

[13] = Antitumor activity against human U373MG cells after 5 days by MTT assay; assay type: functional, cell-based, U-373MG ATCC; conditions: U373 MG, 120 h; outline: as §1
[14] = Toxicity in ip dosed B6D2F1 mouse assessed as maximum tolerated dose after 28 days; assay type: organism-based; conditions: in vivo
Outline: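 Healthy mice, three per group, each given a single ip dose and observed for up to 28 days. The MTD index is the highest single dose given without causing any deaths in the group.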

[15] = Stability in phosphate buffer of pH 7.4 after 6 days; assay type: physicochemical; conditions: read-out: Stability
Outline: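 Compound dissolved at 1 mM in DMSO, diluted with phosphate buffer pH 7.4 to 1 mL, incubated sealed at 37 °C for 6 days. A t0 aliquot was held at 4 °C. HPLC with 280 nm detection and duplicate injections, with expected degradation products as references. Stability is taken as compound peak area over (compound + degradation product) peak area.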

A549 [16] = experiment: Antitumor activity against human A549 cells after 5 days by MTT assay; assay type: functional, cell-based; conditions: A549, 120 h; outline: as §1
MCF7 [17] = experiment: Antitumor activity against human MCF7 cells after 5 days by MTT assay; assay type: functional, cell-based; conditions: MCF7, 120 h; outline: as §1
LoVo [18] = experiment: Antitumor activity against human LoVo cells after 5 days by MTT assay; assay type: functional, cell-based; conditions: 120 h; outline: as §1
[19] = Inhibition of human […] cell proliferation; assay type: functional, cell-based
P388 = experiment: Inhibition of mouse P388 cell proliferation; assay type: functional, cell-based
HCT-8 = experiment: Antitumor activity against human HCT8 cells after 3 days by MTT assay; assay type: functional, cell-based; conditions: HCT-8, 72 h
HT-29 [20] = experiment: Antitumor activity against human HT-29 cells after 3 days by MTT assay; assay type: functional, cell-based; conditions: HT-29, 72 h
DU-145 = experiment: Inhibition of human DU145 cell proliferation; assay type: functional, cell-based
MCF7 [21] = experiment: Antitumor activity against human MCF7 cells after 3 days by MTT assay; assay type: functional, cell-based; conditions: MCF7, 72 h
A549 [22] = experiment: Antitumor activity against human A549 cells after 3 days by MTT assay; assay type: functional, cell-based; conditions: A549, 72 h
LoVo [23] = experiment: Ratio of ciprofloxacin IC50 to compound IC50 for human LoVo cells; assay type: functional
U373 MG = experiment: Ratio of ciprofloxacin IC50 to compound IC50 for human U373MG cells; assay type: functional, U-373MG ATCC
PC-3 [24] = experiment: Ratio of ciprofloxacin IC50 to compound IC50 for human PC3 cells; assay type: functional
MCF7 [25] = experiment: Ratio of ciprofloxacin IC50 to compound IC50 for human MCF7 cells; assay type: functional
A549 [26] = experiment: Ratio of ciprofloxacin IC50 to compound IC50 for human A549 cells; assay type: functional
MC3T3-E1 = experiment: Inhibition of mouse MC3T3-E1 cell proliferation after 48 to 72 hrs; assay type: functional, cell-based
HeLa [27] = experiment: Inhibition of human HeLa cell proliferation assessed as bromodeoxyuridine incorporation during DNA synthesis after 48 hrs by ELISA; assay type: functional, cell-based
MG-63 = experiment: Inhibition of human MG63 cell proliferation assessed as bromodeoxyuridine incorporation during DNA synthesis after 48 hrs by ELISA; assay type: functional, cell-based; conditions: MG-63, 48 h
B16 = experiment: Inhibition of mouse B16 cell proliferation; assay type: functional, cell-based

Sequence of DNA topoisomerase 2-alpha (Homo sapiens) (P11388 whole entry): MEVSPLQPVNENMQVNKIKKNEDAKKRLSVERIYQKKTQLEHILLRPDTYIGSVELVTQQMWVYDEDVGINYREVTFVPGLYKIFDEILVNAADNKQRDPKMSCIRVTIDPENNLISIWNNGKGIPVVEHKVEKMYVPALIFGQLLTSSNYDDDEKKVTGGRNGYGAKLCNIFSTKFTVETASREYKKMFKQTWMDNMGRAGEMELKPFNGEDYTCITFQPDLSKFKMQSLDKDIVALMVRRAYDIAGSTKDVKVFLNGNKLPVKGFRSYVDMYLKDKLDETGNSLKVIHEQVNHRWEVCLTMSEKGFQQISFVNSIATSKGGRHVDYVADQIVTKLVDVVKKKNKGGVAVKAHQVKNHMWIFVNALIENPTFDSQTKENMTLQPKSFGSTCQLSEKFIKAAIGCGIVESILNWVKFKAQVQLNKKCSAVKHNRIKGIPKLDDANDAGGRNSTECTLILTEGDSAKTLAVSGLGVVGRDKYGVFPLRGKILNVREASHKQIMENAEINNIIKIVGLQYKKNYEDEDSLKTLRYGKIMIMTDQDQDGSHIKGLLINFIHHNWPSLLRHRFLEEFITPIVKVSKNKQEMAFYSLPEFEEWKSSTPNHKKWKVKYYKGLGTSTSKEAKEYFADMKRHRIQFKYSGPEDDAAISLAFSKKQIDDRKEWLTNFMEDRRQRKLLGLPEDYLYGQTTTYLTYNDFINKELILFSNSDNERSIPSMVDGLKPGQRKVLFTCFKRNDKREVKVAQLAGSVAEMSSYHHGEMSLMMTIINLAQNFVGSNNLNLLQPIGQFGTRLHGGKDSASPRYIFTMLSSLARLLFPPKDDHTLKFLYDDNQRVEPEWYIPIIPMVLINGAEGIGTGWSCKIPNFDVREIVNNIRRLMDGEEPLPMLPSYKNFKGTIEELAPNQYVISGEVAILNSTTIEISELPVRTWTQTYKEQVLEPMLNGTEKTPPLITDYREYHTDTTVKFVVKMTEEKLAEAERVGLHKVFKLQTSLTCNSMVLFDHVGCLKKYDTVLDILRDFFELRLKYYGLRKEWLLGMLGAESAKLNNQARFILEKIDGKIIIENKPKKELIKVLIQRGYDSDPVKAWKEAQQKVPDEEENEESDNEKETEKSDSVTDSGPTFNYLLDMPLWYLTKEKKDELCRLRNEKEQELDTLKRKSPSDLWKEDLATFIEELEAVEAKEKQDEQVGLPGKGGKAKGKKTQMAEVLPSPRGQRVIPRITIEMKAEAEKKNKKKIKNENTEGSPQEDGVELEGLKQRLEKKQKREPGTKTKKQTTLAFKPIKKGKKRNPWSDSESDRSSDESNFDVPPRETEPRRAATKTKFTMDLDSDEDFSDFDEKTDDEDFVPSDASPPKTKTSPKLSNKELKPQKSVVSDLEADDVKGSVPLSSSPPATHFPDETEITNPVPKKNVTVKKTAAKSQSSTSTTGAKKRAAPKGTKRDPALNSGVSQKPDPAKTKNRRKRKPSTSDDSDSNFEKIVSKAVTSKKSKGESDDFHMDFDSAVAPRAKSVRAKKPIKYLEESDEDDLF

C[C@@H]1CN(c2c(F)c(N)c3c(=O)c(C(=O)O)cn(C4CC4)c3c2F)C[C@H](C)N1 [SPARFLOXACIN]
pIC50 (HeLa [1]): 3.58 | pIC50 [2]: 3.91

N[C@H]1CCN(c2c(F)cc3c(=O)c(C(=O)O)cn4c3c2Oc2c-4ccc3c2ccc2ccccc23)C1
pIC50 [3]: 6.15 | pIC50 (MCF7 [4]): 6.00 | pIC50 (G-quadruplex DNA): 6.15

CCn1cc(C(=O)O)c(=O)c2cc(F)c(N3CCNCC3)cc21 [NORFLOXACIN]
pIC50 (A-431): 4.15 | pIC50 (KB): 3.82 | pIC50 (EJ): 3.68 | pIC50 (SK-MEL): 3.71 | pIC50 (HeLa [1]): 3.41 | pIC50 (MCF7 [5]): 3.62 | pIC50 [2]: < 3.00 | pIC50 (SW480): 3.77 | pIC50 (NCI-H460): 4.07

O=C(O)c1cn(C2CC2)c2c(F)c(-c3ccc(O)cc3)c(F)cc2c1=O
pIC50 (CHO [6]): 4.92 | pIC50 (CHO [7]): 5.05 | Activity (Drosophila melanogaster): 60 µM

N[C@@H]1CCN(c2c(F)cc3c(=O)c(C(=O)O)cn4c3c2Oc2c-4ccc3ccccc23)C1
pIC50 [8]: 8.30 | pIC50 (NCI-H226): 8.00 | Activity [9]: 0.2 µM | Activity [10]: 3 µM | pIC50 (HT-29 [11]): 7.52

COc1c(N2CCNC(C)C2)c(F)cc2c(=O)c(C(=O)O)cn(C3CC3)c12 (centres undefined) [GATIFLOXACIN]
pIC50 (HeLa [1]): 3.40

CCCCCCCCCC(=O)N1CCN(c2cc3c(cc2F)c(=O)c(C(=O)O)cn3C2CC2)CC1
pIC50 (PC-3 [12]): 5.40 | pIC50 [13]: 5.30 | MTD at 672 h [14]: > 80 mg/kg | remaining at 144 h [15]: 100% | pIC50 (A549 [16]): 5.52 | pIC50 (MCF7 [17]): 4.70 | pIC50 (LoVo [18]): 5.15

NC1CCN(c2c(F)cc3c(=O)c(C(=O)O)cn4c3c2Oc2ccccc2-4)C1 (centres undefined)
pIC50 [3]: 6.52 | pIC50 (MCF7 [4]): 6.15 | pIC50 [19]: 6.15 | pIC50 (P388): 7.30 | pIC50 (HCT-8): 6.52 | Activity [9]: 0.5 µM | pIC50 (HT-29 [20]): 6.30 | pIC50 (DU-145): 6.70 | Activity [10]: 50 µM | pIC50 (MCF7 [21]): 6.10 | pIC50 (HT-29 [11]): 6.70 | pIC50 (A549 [22]): 5.89

NC1CCN(c2nc3c(cc2F)c(=O)c(C(=O)O)cn3-c2ccc(F)cc2F)C1 (centres undefined) [TOSUFLOXACIN]
pIC50 (HeLa [1]): 4.49

O=C(O)c1cn(C2CC2)c2cc(N3CCN(C(=O)CCl)CC3)c(F)cc2c1=O
Ratio IC50 (LoVo [23]): 5 | pIC50 (PC-3 [12]): 5.10 | pIC50 [13]: 5.40 | Ratio IC50 (U373 MG): 5 | MTD at 672 h [14]: > 80 mg/kg | Ratio IC50 (PC-3 [24]): 5 | Ratio IC50 (MCF7 [25]): 5 | remaining at 144 h [15]: > 99% | pIC50 (A549 [16]): 5.00 | pIC50 (MCF7 [17]): 4.64 | pIC50 (LoVo [18]): 4.77 | Ratio IC50 (A549 [26]): 5

N[C@@H]1[C@H]2CN(c3nc4c(cc3F)c(=O)c(C(=O)O)cn4-c3ccc(F)cc3F)C[C@@H]12 [TROVAFLOXACIN]
pIC50 (MC3T3-E1): > 5.92

CCn1cc(C(=O)O)c(=O)c2cc(F)c(N3CCNC(C)C3)c(F)c21 (centres undefined) [LOMEFLOXACIN]
pIC50 (HeLa [1]): 3.39 | pIC50 [2]: 3.32

COc1c(N2C[C@@H]3CCCN[C@@H]3C2)c(F)cc2c(=O)c(C(=O)O)cn(C3CC3)c12 [MOXIFLOXACIN]
pIC50 (HeLa [27]): 3.49 | pIC50 (MG-63): 3.64

CC(C)(C)OC(=O)N1CCN(c2cc3c(cc2F)c(=O)c(C(=O)O)cn3C2CC2)CC1
Ratio IC50 (LoVo [23]): 2 | pIC50 (PC-3 [12]): 4.59 | pIC50 [13]: 4.46 | Ratio IC50 (U373 MG): 2 | MTD at 672 h [14]: > 80 mg/kg | Ratio IC50 (PC-3 [24]): 2 | Ratio IC50 (MCF7 [25]): 2 | remaining at 144 h [15]: > 99% | pIC50 (A549 [16]): 4.74 | pIC50 (MCF7 [17]): 4.89 | pIC50 (LoVo [18]): 4.40 | Ratio IC50 (A549 [26]): 2

N[C@@H]1CCN(c2c(F)cc3c(=O)c(C(=O)O)cn4c3c2Oc2c-4ccc3c2ccc2ccccc23)C1
pIC50 [3]: 6.52 | pIC50 (MCF7 [4]): 6.30 | pIC50 (G-quadruplex DNA): 7.22

CCCCOC(=O)N1CCN(c2cc3c(cc2F)c(=O)c(C(=O)O)cn3C2CC2)CC1
pIC50 (PC-3 [12]): 5.05 | pIC50 [13]: 4.51 | MTD at 672 h [14]: > 80 mg/kg | remaining at 144 h [15]: 100% | pIC50 (A549 [16]): 4.38 | pIC50 (MCF7 [17]): 4.85 | pIC50 (LoVo [18]): 4.28

CCn1cc(C(=O)O)c(=O)c2cc(F)c(N3CCNCC3)nc21 [ENOXACIN]
pIC50 (A-431): 3.82 | pIC50 (KB): 3.86 | pIC50 (EJ): 3.75 | pIC50 (SK-MEL): 3.71 | pIC50 (HeLa [1]): 3.77 | pIC50 (MCF7 [5]): 3.71 | pIC50 (SW480): 3.80 | pIC50 (NCI-H460): 4.44

CCCCCCCCOC(=O)N1CCN(c2cc3c(cc2F)c(=O)c(C(=O)O)cn3C2CC2)CC1
pIC50 (PC-3 [12]): 4.62 | pIC50 [13]: 4.10 | MTD at 672 h [14]: > 80 mg/kg | remaining at 144 h [15]: 100% | pIC50 (A549 [16]): 4.68 | pIC50 (MCF7 [17]): 4.64 | pIC50 (LoVo [18]): 4.37

N[C@H]1CCN(c2c(F)cc3c(=O)c(C(=O)O)cn4c3c2Oc2c-4ccc3ccccc23)C1
pIC50 [8]: 7.10 | pIC50 (B16): 6.70 | pIC50 (NCI-H226): 7.52 | Activity [9]: 0.5 µM | pIC50 (DU-145): 7.22 | Activity [10]: 10 µM | pIC50 (HT-29 [11]): 7.30

C[C@H]1COc2c(N3CCN(C)CC3)c(F)cc3c(=O)c(C(=O)O)cn1c23 [LEVOFLOXACIN]
pIC50 (MC3T3-E1): 3.66 | pIC50 (NCI-H460): 3.82

O=C(O)c1cn(C2CC2)c2cc(-c3ccc(O)cc3)c(F)cc2c1=O
pIC50 (CHO [6]): 4.40 | pIC50 (CHO [7]): 4.70 | Activity (Drosophila melanogaster): 130 µM
